# Measured values: ChEMBL document CHEMBL1821594, “Synthesis and anticancer evaluation of novel 2-cyclopropylimidazo[2,1-b][1,3,4]-thiadiazole derivatives” (2011)
# What was measured:
# CAKI-1 = test: Antitumor activity against human Caki1 cells after 48 hrs by SRB assay; type: functional; conditions: CAKI-1, 48 h
# How it was run: (§1)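 Cells grown in RPMI 1640 with 5% FBS and 2 mM L-glutamine and seeded at 5000–40,000 cells/well according to doubling time. They were preincubated 24 h at 37 °C, 5% CO2, then exposed to DMSO-solubilized compound for 48 h. Adherent cells were fixed with cold TCA (10% final), suspension cells with 16% final. Stained with 0.4% SRB; absorbance at 515 nm. Percent growth calculated against time-zero and control plates.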
# OVCAR-5 = test: Antitumor activity against human OVCAR5 cells after 48 hrs by SRB assay; type: functional; conditions: OVCAR-5, 48 h; how it was run: as §1
# [1] = read-out: LC50 (the source's name)
smiles,measurement,setting,value
Clc1ccc(-c2nc3sc(C4CC4)nn3c2Br)cc1,GI50,CAKI-1,9.69 µM
same,TGI,CAKI-1,> 100 µM
same,CC50,CAKI-1; [1],> 100 µM
same,GI50,OVCAR-5,31.9 µM
same,TGI,OVCAR-5,> 100 µM
same,CC50,OVCAR-5; [1],> 100 µM
